Data on six molecules can be found in ChEMBL document CHEMBL2440044, “Synthesis and anti-tumor activity of carbohydrate analogues of the tetrahydrofuran containing acetogenins” (Bioorg Med Chem, 2013).

Molecules are shown by their SMILES.

Common to all, as to format: functional, cell-based
One test relates to PC-3. The experiment in a line: Cytotoxicity against human PC3 cells after 48 hrs by Cell titer Glo assay. The following applies: PC-3, 48 h. In short, it runs like this: (§1)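 Cells grown in medium with 10% FBS and penicillin-streptomycin: DMEM for HeLa, MDA-MB231 and PC-3, RPMI for Jurkat. Compounds were taken from 20 mM DMSO stocks and serially diluted in medium at 37 °C. Cells were exposed for 48 h. Viability was read as ATP luminescence and normalized to untreated control (% viability). IC50 came from dose-response curve fits; each was run three times and given as mean ± SD.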

A further test deals with MDA-MB-231. The experiment in a line: Cytotoxicity against human MDA-MB-231 cells after 48 hrs by Cell titer Glo assay. The following applies: MDA-MB-231, 48 h. The gist of the method: as §1
In a further test the test system is HeLa. The experiment in a line: Cytotoxicity against human HeLa cells after 48 hrs by Cell titer Glo assay. The gist of the method: as §1
Another test has as its system Jurkat. Kind of test: Cytotoxicity against human Jurkat cells after 48 hrs by Cell titer Glo assay. In short, it runs like this: as §1

Turning to `CCCCCCCCCCCC[C@@H](O)[C@H]1CC[C@H]([C@H](O)CCCCC[C@@H](O)CCCCCCC2=C[C@H](C)OC2=O)O1`, the IC50 with PC-3 is 43.1 µM; in the test on MDA-MB-231 it was 34.2 µM; with HeLa, 21 µM; with Jurkat, 17.8 µM.
With `CCCCCCCCCCCO[C@H]1[C@@H](O)[C@@H](CO)O[C@@H](OCCCCCCCCCCCC[C@@H](O)CC2=C[C@H](C)OC2=O)[C@@H]1O`, the IC50 in the test on MDA-MB-231 came out at 73.5 µM; in the test with HeLa it was 50.3 µM; with Jurkat it was 78.2 µM.
Turning to `CCCCCCCCCCCOC[C@H]1O[C@H](OCCCCCCCCCCCC[C@@H](O)CC2=C[C@H](C)OC2=O)[C@@H](O)[C@@H](O)[C@@H]1O`, the IC50 in the test with PC-3 was determined as 32.6 µM; with MDA-MB-231 it was 21.2 µM; in the test with HeLa, 15.2 µM; in the test with Jurkat, 10.1 µM.
For the molecule `CCCCCCCCCCCOC[C@@H]1C[C@H](O)[C@H](O)[C@@H](OCCCCCCCCCCCC[C@@H](O)CC2=C[C@H](C)OC2=O)O1`, the IC50 turned out to be 52.8 µM in the test on PC-3, 36.7 µM in the test on MDA-MB-231, 23.3 µM in the test on HeLa and 19.7 µM in the test on Jurkat.
Taken in the same sequence, the figures for `CCCCCCCCCCCOC[C@H]1O[C@H](OCCCCCCCCCCCC[C@@H](O)CC2=C[C@H](C)OC2=O)C[C@@H](O)[C@@H]1O` were 44 µM, 16.8 µM, 16.3 µM and 13.3 µM.
Taken in the same sequence, the figures for `CCCCCCCCCCCOC[C@@H]1CC[C@H](O)[C@@H](OCCCCCCCCCCCC[C@@H](O)CC2=C[C@H](C)OC2=O)O1` were 28.7 µM, 21.8 µM, 13.9 µM and 10.7 µM.
